# According to publication PMC5350499 (International Journal for Parasitology: Drugs and Drug …, 2017):
# Where two headings read alike, the source gives them in different places.
# Experiments:
# [1] = test system: P. falciparum Dd2 (chloroquine-resistant); experiment: SYBR green I-based parasite viability assay, Dd2 strain; format: cell-based, Plasmodium falciparum; conditions: for EC50: Plasmodium falciparum, DD2, 72 h
# In short: (§1)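 Parasites grown in human A+ erythrocytes in RPMI 1640 (25 mM HEPES pH 7.4, 26 mM NaHCO3, 2% dextrose, hypoxanthine, gentamycin, 0.5% Albumax II), 37 °C, 5% CO2. Compound DMSO dilutions (<0.125% DMSO) at 1% parasitemia, 2% hematocrit; chloroquine baseline. After 72 h: frozen at −80 °C, thawed, lysed with saponin/Triton/EDTA buffer containing 0.01% SYBR Green I, 30 min dark at 37 °C; fluorescence read at 485/530 nm. EC50 from 3 experiments × 3 replicates (±SD).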
# [2] = test system: P. falciparum 3D7 (chloroquine-sensitive); experiment: SYBR green I-based parasite viability assay, 3D7 strain; format: cell-based; conditions: Plasmodium falciparum, 3D7, 72 h
# In short: as §1
# [3] = test system: HepG2 human hepatocyte cells; experiment: MTS cytotoxicity assay; format: cell-based; conditions: for EC50: Homo sapiens
# In short: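 HepG2 seeded at 2500 cells/well in 384-well plates with compound dilutions, 48 h at 37 °C, 5% CO2. MTS reagent added for a further 3 h; absorbance read at 490 nm. EC50 from 3 independent experiments, each in triplicate (±SD).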
# [4] = Aqueous solubility at pH 7.4, UV-visible absorption based method; format: physicochemical; conditions: aqueous solution at pH 7.4, pH 7.4, aqueous buffer
# [5] = Microsomal stability; format: in vitro ADME; conditions: mouse, liver microsomes
# [6] = test system: β-hematin formation; experiment: β-Hematin formation assay; format: biochemical; conditions: 100 μM; for %Inhibition of β-hematin formation: average of two separate experiments
# In short: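 Compound added with water, acetone and Nonidet P-40, then hematin-DMSO suspension; incubated 6 h at 37 °C with shaking. β-Hematin measured by pyridine ferrochrome method: 5% v/v final pyridine (from water/20% acetone/HEPES/50% pyridine solution), 10 min under the same conditions, absorbance at 405 nm. Chloroquine and 8-hydroxyquinoline run as references.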
# [7] = test system: P. falciparum Dd2; experiment: Stage specificity, Giemsa-stained thin smears of synchronized cultures; format: cell-based, Plasmodium falciparum
# [8] = test system: P. falciparum Dd2; experiment: Stage specificity, YOYO-1 flow cytometry of synchronized cultures; format: cell-based, Plasmodium falciparum; conditions: treated at ring stage (6 hpi), 5× EC50; monitored every 12 h
# In short: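 Aliquots taken every 12 h over 48 h. Samples fixed in 0.04% glutaraldehyde/PBS, permeabilized with 0.25% Triton X-100, RNase-treated and stained with YOYO-1. Flow cytometry at 488 nm excitation with a 530/30 filter; DNA content plotted against cell count.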
# [9] = test system: P. falciparum HB3 (chloroquine-sensitive); experiment: Image-based merozoite egress and invasion assay; format: cell-based, Plasmodium falciparum; conditions: for parasite phenotype in sample micrographs: 1 μM at 42 hpi for 24 h (Fig. 4 legend); for effect on merozoite egress and invasion: exposed at 42 hpi (schizont stage) for 24 h, 10 μM per method
# In short: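 Sorbitol-synchronized HB3 at 1.5% hematocrit and 5% parasitemia, exposed at 42 hpi for 24 h alongside GlcNAc, E-64 and artemisinin references. Stained with WGA-Alexa Fluor 488 and Mitotracker Red CMXRos (1 nM each, 37 °C, 20 min), then fixed in 4% paraformaldehyde with DAPI. Five fields per well imaged at 405/488/635 nm (40× objective) with automated detection of parasitized erythrocytes.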
# [10] = test system: P. falciparum; experiment: Parasitemia after treatment at late schizont/segmenter stage; format: cell-based, Plasmodium falciparum; conditions: 5× EC50, 24 h; compared to control cultures
# [11] = test system: P. berghei ANKA; experiment: Peters' four-day test, murine malaria model; format: in vivo, Plasmodium berghei in balb/c mice; conditions: 100 mg/kg twice daily oral
# [12] = test system: P. berghei ANKA expressing luciferase; experiment: Elimination of existing infection, luciferase IVIS imaging; format: in vivo, Plasmodium berghei in Swiss Webster mice; conditions: 100 mg/kg once daily oral, started 72 h post-infection; Swiss Webster mice
# In short: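 Swiss Webster mice infected with 10^4 luciferase-expressing P. berghei ANKA on day 0 and grouped at 72 h (n = 5/group). Oral gavage once daily for 5 days: test compound 100 mg/kg, chloroquine 40 mg/kg, or vehicle (2% methylcellulose, 0.5% Tween80). On day 7, D-luciferin 150 mg/kg injected; signal detected and quantified by IVIS.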
# [13] = HepG2, 48 h, read-out: HepG2 EC50
smiles,measurement,setting,value
"CCN(CC)CCCC(C)Nc1cc(/C=C/c2ccc([N+](=O)[O-])cc2)nc2ccc(OC)cc12 (stereo not shown) [UCF 501, 4-Nitro styrylquinoline (NSQ)]",EC50,[1]; read-out: EC50 Dd2,67 ± 8 nM
same,EC50,[2]; read-out: EC50 3D7,119 ± 3 nM
same,selectivity,[3]; HepG2 EC50 versus Dd2 EC50,192
same,EC50,"[3]; HepG2, 48 h, read-out: EC50 HepG2",12920 ± 70 nM
same,EC50,"[3]; HepG2, read-out: EC50 in HepG2 cells",12900 nM
same,solubility,[4],290 µg/mL
same,remaining at 1 h,[5],47.8%
same,half-life,"[5]; Microsomal stability t1/2, mouse liver microsomes",56.2 min
same,"inhibition of β-hematin formation, in words",[6],totally inactive
same,%Inhibition of β-hematin formation,[6],0 ± 0.07%
same,ring-infected erythrocytes after exposure at 42 hpi,"[7]; 5× EC50, compared to untreated controls",scarcely seen
same,blocking merozoite egress,"[7]; 5× EC50, treated at 42 hpi",inactive
same,time to phenotypically observable developmental changes,"[7]; after treatment, all stages of the intraerythrocytic lifecycle",≤ 12 h
same,intraerythrocytic maturation by flow cytometry,[8],maturation is blocked
same,parasite phenotype in sample micrographs,[9],accumulation of extracellular merozoites
same,effect on merozoite egress and invasion,[9],blocks invasion
same,culture parasitemia after exposure at 42 hpi,[10],significant reduction
same,mice cured of malaria infection,"[11]; 4 days, Balb/c mice, no infection up to day 30",4/5
same,"parasitemia in the one animal not cured, day 22",[11]; day 22,0.2%
same,"parasitemia in the one animal not cured, day 27","[11]; day 27, euthanized",40%
same,"luciferase expressing parasite burden, delayed treatment",[12],almost cleared
COc1ccc2nc(/C=C/c3ccc(C(F)(F)F)cc3)cc(NCCCN(C)C)c2c1 [Compound 10],EC50,[1]; read-out: Dd2 EC50,726 ± 40 nM
same,EC50,[2]; read-out: 3D7 EC50,605 ± 40 nM
same,EC50,[3]; [13],> 20000 nM
COC(=O)c1ccc(/C=C/c2cc(NCCCN3CCOCC3)c3cc(OC)ccc3n2)cc1 [Compound 16],EC50,[1]; read-out: Dd2 EC50,471 ± 80 nM
same,EC50,[2]; read-out: 3D7 EC50,322 ± 40 nM
same,EC50,[3]; [13],12800 ± 20 nM
COc1ccc2nc(/C=C/c3ccc(C(F)(F)F)cc3)cc(NCCCN3CCOCC3)c2c1 [Compound 15],EC50,[1]; read-out: Dd2 EC50,735 ± 60 nM
same,EC50,[2]; read-out: 3D7 EC50,599 ± 30 nM
same,EC50,[3]; [13],> 20000 nM
COc1ccc2nc(/C=C/c3ccccc3)cc(NCCCN3CCOCC3)c2c1 [Compound 13],EC50,[1]; read-out: Dd2 EC50,303 ± 40 nM
same,EC50,[2]; read-out: 3D7 EC50,373 ± 30 nM
same,EC50,[3]; [13],18000 ± 40 nM
COc1ccc2nc(/C=C/c3ccc(F)cc3)cc(NCCCN(C)C)c2c1 [Compound 9],EC50,[1]; read-out: Dd2 EC50,137 ± 50 nM
same,EC50,[2]; read-out: 3D7 EC50,299 ± 40 nM
same,EC50,[3]; [13],12600 ± 10 nM
COc1ccc2nc(/C=C/c3ccccc3)cc(NCCCN(C)C)c2c1 [Compound 8],EC50,[1]; read-out: Dd2 EC50,323 ± 40 nM
same,EC50,[2]; read-out: 3D7 EC50,302 ± 10 nM
same,EC50,[3]; [13],19900 ± 40 nM
Oc1cccc2cccnc12 [8-Hydroxyquinoline],%Inhibition of β-hematin formation,[6],6 ± 0.42%
COc1ccc2nc(/C=C/c3ccc(F)cc3)cc(NCCCN3CCOCC3)c2c1 [Compound 14],EC50,[1]; read-out: Dd2 EC50,208 ± 40 nM
same,EC50,[2]; read-out: 3D7 EC50,310 ± 20 nM
same,EC50,[3]; [13],13600 ± 50 nM
"CCN(CC)CCCC(C)Nc1ccnc2cc(Cl)ccc12 (stereo not shown) [Chloroquine, reference compound]",EC50 fold higher in Dd2 compared to 3D7,[1]; Dd2 versus 3D7,15 fold
same,EC50,[1]; read-out: Dd2 EC50,172 nM
same,EC50,[2]; read-out: 3D7 EC50,11 ± 2 nM
same,EC50,[3]; [13],> 20000 nM
same,"inhibition of β-hematin formation, in words",[6],complete inhibition
same,%Inhibition of β-hematin formation,[6],100 ± 1.78%
COC(=O)c1ccc(/C=C/c2cc(NCCCN(C)C)c3cc(OC)ccc3n2)cc1 [Compound 11],EC50,[1]; read-out: Dd2 EC50,138 ± 60 nM
same,EC50,[2]; read-out: 3D7 EC50,294 ± 60 nM
same,EC50,[3]; [13],14900 ± 30 nM
COc1ccc2nc(/C=C/c3ccc([N+](=O)[O-])cc3)cc(NCCCN(C)C)c2c1 [Compound 12],EC50,[1]; read-out: Dd2 EC50,57 ± 30 nM
same,EC50,[2]; read-out: 3D7 EC50,197 ± 20 nM
same,EC50,[3]; [13],15300 ± 50 nM
"C[C@@H]1CC[C@H]2[C@@H](C)C(=O)O[C@@H]3O[C@@]4(C)CC[C@@H]1[C@]32OO4 [artemisinin, reference compound]",intraerythrocytic maturation by flow cytometry,[8],maturation is blocked
same,effect on merozoite egress and invasion,[9],no effect on invasion
same,culture parasitemia after exposure at 42 hpi,[10],does not cause similar marked reduction
"CC(C)C[C@H](NC(=O)[C@H]1O[C@@H]1C(=O)O)C(=O)NCCCCN=C(N)N (relative stereo) [Compound E-64, L-trans-epoxysuccinyl-leucylamido-(4-guanidino)butane]",effect on merozoite egress and invasion,[9],completely blocks egress
COc1ccc2nc(/C=C/c3ccc([N+](=O)[O-])cc3)cc(NCCCN3CCOCC3)c2c1 [Compound 17],EC50,[1]; read-out: Dd2 EC50,123 ± 50 nM
same,EC50,[2]; read-out: 3D7 EC50,193 ± 50 nM
same,EC50,[3]; [13],15700 ± 70 nM
CC(=O)N[C@@H]1[C@@H](O)[C@H](O)[C@@H](CO)O[C@H]1O [N-acetylglucosamine],parasite phenotype in sample micrographs,[9],accumulation of extracellular merozoites
same,effect on merozoite egress and invasion,[9],blocks invasion
